Experimental data from article PMC5362268 (Cell, 2017).
Residues, ends and D or L forms follow the SMILES beside them. *: point of attachment. Cbz = O=C(OCc1ccccc1)*

Experiments:
[1] = tested on: BRAF^V600E-CAAX-expressing MEF cells; assay: Viability assay in mouse embryo fibroblasts; type: cell-based; conditions: compared with Kras^lox/lox MEFs
DLD-1 cells = assay: Pan-RAS siRNA knockdown and viability; type: cell-based, human; conditions: si-panRAS vs non-targeting siRNA, 24 h, CellTiter-Glo
Outline: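 DLD-1 cells reverse-transfected in 6-well plates with siRNA pools against HRAS, KRAS and NRAS, or a non-targeting pool. Cells then re-suspended in serum-free RPMI and seeded at 10,000 cells/well in 384-well plates overnight. Dilution series added from 10× stocks in serum-free Opti-mem; 24 h incubation; viability by CellTiter-Glo.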

Compound | sensitivity of BRAF^V600E-CAAX-expressing cells [1] | effect of combined HRAS, NRAS and KRAS knockdown on compound lethality (DLD-1 cells)
CCCS(=O)(=O)Nc1ccc(F)c(C(=O)c2c[nH]c3ncc(-c4ccc(Cl)cc4)cc23)c1F [vemurafenib, reference compound] | more sensitive | –
CC(C)C[C@@H](C=O)NC(=O)[C@H](CC(C)C)NC(=O)[C@H](CC(C)C)NC(=O)OCc1ccccc1 [MG132, reference compound] (Cbz-Leu-Leu-Leu-aldehyde) | – | did not sensitize
